High-throughput results from PubChem.
697 NFkB inh: inhibitors of the PMA/ionomycin-induced NF-kB reporter in 697 B cells; 697 B-cell NF-kB luciferase reporter, 16 h; 0.33% of 330,000 active; inhibition, % at 4 µM; in the data active = inhibition above about 35%
Gli-Sufu block: blocks Gli-Sufu signaling in a luciferase reporter; 0.74% of 340,000 active; Sufu-KO-LIGHT fibroblasts, Gli luciferase reporter luminescence; inhibition, % at 5 µM;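 active = inhibition above about 55%, limit read from the data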;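 note: 0% = DMSO-treated cells and 100% = wells with medium but no cells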
NR2E3 ag-1: agonists of human NR2E3 nuclear receptor. Q9Y5X4. CHO-S Gal4-NCOR/VP16-NR2E3 two-hybrid, luciferase. inhibition of corepressor binding, % at 3.98 µM. 0.35% of 360,000 active. AID 602229;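 active = inhibition above the mean of all tested compounds plus 3 SD, cut at about 70% in these data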;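 note: 0% = DMSO with NR2E3 transfected cells and 100% = cells lacking NR2E3 construct; higher means lower luciferase signal from less NR2E3 corepressor binding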
Target sequence (Q9Y5X4 whole entry, looked up, the tested form may be a part): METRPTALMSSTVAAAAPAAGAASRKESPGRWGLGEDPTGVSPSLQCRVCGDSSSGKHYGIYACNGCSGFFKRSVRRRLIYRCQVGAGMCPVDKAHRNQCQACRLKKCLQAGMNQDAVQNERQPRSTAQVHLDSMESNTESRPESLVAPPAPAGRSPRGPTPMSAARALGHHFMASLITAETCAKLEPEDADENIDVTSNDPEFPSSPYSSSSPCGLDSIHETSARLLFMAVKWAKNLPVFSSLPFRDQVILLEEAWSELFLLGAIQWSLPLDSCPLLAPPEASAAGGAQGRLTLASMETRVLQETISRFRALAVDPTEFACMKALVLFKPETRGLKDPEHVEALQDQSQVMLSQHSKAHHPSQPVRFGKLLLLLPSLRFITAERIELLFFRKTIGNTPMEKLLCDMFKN
Jurkat NFkB inh: inhibitors of the PMA/ionomycin-induced NF-kB reporter in Jurkat cells; 0.53% of 330,000 active; PMA/ionomycin-induced NF-kB luciferase reporter, luminescence; inhibition, % at 4 µM; in the data active = inhibition above about 50%
GalR3 antag: blocks the human galanin receptor 3 | O60755 | HEK293 GalR3-CNG cAMP membrane potential fluorescence; galR3 body fused to GalR1 C-terminus | inhibition, % at 3 µM | 0.44% of 360,000 active | AID 651719;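 active = inhibition above the screen-wide average plus 3 SD, cut at about 13% in these data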;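 note: forskolin and galanin both at EC90 stimulate the cells; cAMP rise reported by CNG channel membrane potential dye signal; 0% = forskolin plus galanin with DMSO and 100% = forskolin alone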
Target sequence (O60755 1-299 limits assumed): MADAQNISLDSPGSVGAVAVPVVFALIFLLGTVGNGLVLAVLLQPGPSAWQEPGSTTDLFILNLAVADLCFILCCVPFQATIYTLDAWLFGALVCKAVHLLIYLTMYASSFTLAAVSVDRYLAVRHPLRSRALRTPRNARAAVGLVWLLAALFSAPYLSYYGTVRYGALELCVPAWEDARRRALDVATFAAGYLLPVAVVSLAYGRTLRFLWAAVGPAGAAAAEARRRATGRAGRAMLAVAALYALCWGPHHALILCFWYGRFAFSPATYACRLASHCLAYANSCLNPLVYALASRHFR
NR2E3 ag-2: activates human photoreceptor nuclear receptor NR2E3. GST-NR2E3/biotin-RetCOR TR-FRET, 1536-well. inhibition of corepressor binding, % at 4.78 µM. 0.12% of 320,000 active;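 active = percent inhibition above the cutoff of mean plus 3 SD of all tested compounds, set per screening campaign, cut at about 20% in these data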;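 note: 0% = DMSO wells and 100% = biotin wells as full block of FRET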
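System: GST-tagged NR2E3 plus biotinylated RetCOR corepressor; Amount: 1.35 nM GST-tagged NR2E3 final; Dosing: single nominal compound dose of 4.8 µM; Schedule: 5 h incubation at 4 °C; Technique: TR-FRET with europium anti-GST and streptavidin-D2, 340 nm excitation; Controls: biotin wells as high control, 0.6% DMSO wells as low control.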
GalR3 antag conf: GalR3 (human) antagonism, confirmation; shares compounds with GalR3 antag; HEK293 GalR3 CNG cAMP biosensor, membrane potential fluorescence; galR3 fused to GalR1 carboxy tail; challenged with forskolin and galanin at EC90; inhibition, % at 3 µM; 59% of 1,600 active; AID 652245;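 active = inhibition above the primary screen's cutoff, the mean inhibition of all screened compounds plus 3 SD, cut at about 13% in these data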;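 note: 0% = forskolin plus galanin and 100% = forskolin alone with DMSO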
CNG parental: parental cell agonism counter-screen for GalR3 antagonists; shares compounds with GalR3 antag; HEK293-CNG parental cells, cAMP membrane potential fluorescence; normalised: DMSO wells 0%, forskolin wells 100%; activation, % at 3 µM; 10% of 1,600 active; in the data active = activation above about 1.3%
Numbers without * were called inactive; · = no result given. The list is not random: actives were taken first. Their share in the collection is about 1.8%.

SMILES | 697 NFkB inh | Gli-Sufu block | NR2E3 ag-1 | Jurkat NFkB inh | GalR3 antag | NR2E3 ag-2 | GalR3 antag conf | CNG parental
CCOC(=O)CCN(c1ccccc1)S(=O)(=O)c1ccc(-c2ccc(=O)[nH]n2)s1 | -10 | -8 | 14 | 10 | 33* | 1 | 57* | 0
COc1cc(C=c2c3ccccc3n3c2cc(-c2ccccc2)[n+]3C)cc(OC)c1OC | · | 14 | -42 | · | -5 | · | · | ·
COc1ccc(-c2cn(-c3ccc(C)c(Cl)c3)c(=S)[nH]2)cc1OC | -17 | 5 | -30 | -11 | 41* | 0 | 102* | -2
O=C1Cn2nnc(-c3ccccc3)c2C2c3cc(Br)ccc3CCN12 (stereo not drawn) | · | · | · | · | -7 | · | · | ·
CCCc1cc(=O)[nH]c(SC/C=C/c2ccccc2)n1 | -2 | 6 | 16 | 11 | 1 | 1 | · | ·
CC(C)(C)S(=O)(=O)N1C[C@@H]2CC(=O)C=C2[C@H]1CCO | · | · | · | · | -5 | · | · | ·
O=C1NC(=O)C(c2ccccc2[N+](=O)[O-])=C1Nc1ccc(O)c(Cl)c1 | 14 | -5 | -19 | -8 | 13* | 1 | 1 | 0
NC(=O)c1cn(-c2ccccc2)nc1-c1cc2ccccc2oc1=O | 3 | -1 | 16 | 2 | 108* | -1 | 95* | 0
Cc1ccccc1-n1c(-c2ccco2)n[nH]c1=S | -100 | 19 | -14 | 4 | -1 | 0 | · | ·
Cc1cc(=O)[nH]c(SCC(=O)Nc2ccc(F)cc2)c1C#N | 10 | -1 | -12 | 0 | -3 | 4 | · | ·
O=C(Cc1c[nH]c2ccccc12)Nc1ccc(Nc2ccncc2)cc1 | · | · | · | · | -6 | · | · | ·
Cc1ccc(CNC(=O)c2nc3nc(C)cc(C)n3n2)cc1 | 8 | -1 | 0 | 8 | 2 | 4 | · | ·
COCCN(Cc1cccs1)S(=O)(=O)c1ccc(-c2ccc(=O)[nH]n2)s1 | 1 | -11 | -58 | -1 | 26* | 0 | 28* | 0
CS(=O)(=O)c1ncc(Cl)c(C(=O)Nc2ccc3ccccc3c2)n1 | · | 12 | 20 | · | 20* | · | -2 | 0
O=c1[nH]c(Nc2ccccn2)cc2ccccc12 | 5 | 20 | -76 | -14 | -10 | -4 | · | ·
Cc1ccc(OCC(=O)Nc2cc(S(=O)(=O)N3CCCCC3)ccc2C)c([N+](=O)[O-])n1 | -3 | 0 | -15 | -18 | 13* | -2 | 0 | 0
O/N=C(/CCc1ccccc1)c1ccc2c(c1)OCCO2 | -57 | -76 | -111 | -58 | 0 | 3 | · | ·
Cc1cc(C)n(-c2nnc(NC(C)(C)C)nn2)n1 | 1 | -46 | -43 | -25 | 0 | 2 | · | ·
Cc1cccc(NC(=O)CSc2n[nH]c(-c3cccnc3)n2)c1 | 6 | -5 | -17 | 9 | -8 | -1 | · | ·
C/C(=N\NC(=O)Cn1nc(C)c([N+](=O)[O-])c1C)c1ccc(Cl)s1 | 13 | 4 | 10 | 3 | -1 | -2 | · | ·
CCOC(=O)C1CCN(C2CCN(Cc3nc(-c4ccccc4)no3)CC2)CC1 | 17 | 9 | -5 | 22 | 13* | 3 | 0 | 0
O=C(NC1CCN(Cc2ccccc2)CC1)c1cccc(S(=O)(=O)Nc2ccc(F)cc2)c1 | -42 | 26 | -5 | 32 | 17* | 1 | 54* | 0
C/C(=N\Nc1cc(N2CCOCC2)nc(C)n1)c1ccc(F)cc1 | 15 | 19 | 47 | 11 | -2 | 5 | · | ·
Cc1oc(-c2ccccc2)cc1C(=O)Nc1cccc(/C=C\C(=O)O)c1 | -34 | 14 | -44 | 17 | 71* | 0 | 91* | 0
N#C/C(=C(/O)COc1ccc(Cl)cc1)c1nc2ccccc2s1 | 7 | -2 | -44 | 13 | 14* | -2 | 2 | 1.3*
SMILES | 697 NFkB inh | Gli-Sufu block | NR2E3 ag-1 | Jurkat NFkB inh | GalR3 antag | NR2E3 ag-2 | GalR3 antag conf | CNG parental
COc1ccccc1NS(=O)(=O)c1cc(C(=O)NC2CCN(Cc3ccccc3)CC2)ccc1C | · | 26 | · | · | 90* | · | 103* | 1
O=[N+]([O-])c1ccc(NC(=S)N/C(=N/CS(=O)(=O)c2ccccc2)c2ccccc2)cc1 | -34 | -4 | -22 | -9 | 13* | 0 | 7 | 1
CCOC(=O)CCCCC(=O)c1[nH]c(=O)[nH]c1CSc1nnc2c3ccccc3n(C(C)C)c2n1 | -17 | 4 | 8 | -6 | 31* | -22 | 18* | 0
O=S(=O)(NCCC1=CCCCC1)c1ccc(Br)cc1 | 21 | 1 | -26 | 9 | -2 | -1 | · | ·
CN1C(=O)[C@@]2(O[C@H]3C=CC=CN3C3=C2C(=O)CCC3)c2cc([N+](=O)[O-])ccc21 | · | · | · | · | 1 | · | · | ·
CCOC(=O)c1cc(-c2ccccc2C)nn1CC1CC(c2cccnc2)=NO1 (stereo not drawn) | -4 | -4 | 8 | -9 | -2 | · | · | ·
Cc1nn(C)c(Nc2ccc(Br)cc2)c1Br | -14 | 36 | 40 | 22 | 49* | 4 | 86* | -1
CC(CC(F)(F)F)N1CCC(n2nccc2NC(=O)CCCc2ccccc2)CC1 (stereo not drawn) | 14 | 25 | -12 | 7 | -3 | 5 | · | ·
O=C(CSc1nc2ccccc2[nH]1)c1ccccc1F | -61 | 15 | -115 | -82 | -5 | 3 | · | ·
CC1C(=O)C(C)C(c2ccc([N+](=O)[O-])cc2)NC1c1ccc([N+](=O)[O-])cc1 (stereo not drawn) | -10 | 13 | 8 | -1 | 3 | 5 | · | ·
O=C(NCCCN1CCOCC1)c1ccc(Sc2cccc(Cl)c2)c([N+](=O)[O-])c1 | -33 | -2 | 14 | -20 | -2 | 0 | · | ·
Cc1onc(-c2ccccc2Cl)c1C(=O)Nc1nnc(-c2ccc(F)cc2)s1 | -10 | 8 | 9 | 8 | · | 5 | · | ·
CCc1nc2ccc(C(=O)Nc3ccc(OC)c(OC)c3)cn2c1N(CC)CCOC | · | · | -15 | · | 13* | · | 7 | 0
COc1ccccc1NC(=O)CCCc1nc(-c2ccc(OC)c(OC)c2)no1 | 17 | 14 | -2 | 5 | 23* | 5 | 16* | 0
